One experiment addresses p97 ATPase (Mus musculus, UniProt Q01853). In words: p97 ATPase assay. In kind it is biochemical.
In experiment [1] the test system is Ub^G76V-GFP. In words: cells. In kind it is cell-based, human. The conditions noted are these: for IC50: Homo sapiens, read-out: IC50 Ub^G76V-GFP.
Experiment [2] deals with ODD-Luc. In words: ODD-Luc reporter degradation assay. In kind it is cell-based, human. The conditions noted are these: for IC50: Homo sapiens, read-out: IC50 ODD-Luc.
The subject of experiment [3] is Ub^G76V-GFP. In words: Ub^G76V-GFP reporter accumulation assay. In kind it is cell-based, human. To be noted: for Score in Ub^G76V-GFP accumulation screen: rescreen of 160 kinase inhibitors. In short, it runs like this:
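Dual-reporter HeLa cells expressing UbG76V-GFP were seeded at 5000 per well and grown 16 h. They were exposed to DMSO, MG132 or test compound in modified DMEM (no phenol red, folic acid, riboflavin or vitamin B12) for 2–3 h. Two GFP images per well (100-ms exposure) were taken by automated microscopy. Mean GFP intensity per cell area was averaged over about 500 cells, background-corrected using reporter-free cells, and normalized to DMSO-treated cells.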

Experiment [4] relates to Luc-ODC. In words: Luc-ODC reporter degradation assay. In kind it is cell-based, human. To be noted: for IC50: Homo sapiens, read-out: IC50 Luc-ODC.
A further experiment has as its system TCRα-GFP. The experiment is described as follows: ERAD reporter TCRα-GFP degradation in HEK293 cells. In kind it is cell-based, human. To be noted: 5 or 10 μM, 2 h CHX chase. In short, it runs like this:
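HEK293 cells stably expressing the ERAD reporter TCRα-GFP were pretreated with MG132 and washed. They were then incubated with CHX plus test compound for 2 h before harvest, and reporter levels were assessed by immunoblotting.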

A further experiment has as its target C522A-p97 (Mus musculus, UniProt Q01853, C522A). In words: In vitro ATPase assay of C522A-p97. In kind it is biochemical. To be noted: compared with wild-type p97. In short, it runs like this: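 The C522A p97 mutant was made by site-directed mutagenesis of the wild-type p97 plasmid. It was assayed for in vitro ATPase activity beside wild-type p97, and inhibition was read from titration curves of test compound.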

The test system of experiment [5] is ODD-Luc. The experiment is described as follows: ODD-Luc reporter accumulation assay. In kind it is cell-based, human. The conditions noted are these: 7.5 μM for 2 h, relative to DMSO. An outline of the steps: (§1)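 HeLa cells stably expressing UbG76V-GFP were lentivirally transduced with ODD-Luc or Luc-ODC and kept under puromycin (2.5 μg/ml). Cells were seeded at 5000 per well and grown 16 h. They were treated 2–3 h in modified DMEM (no phenol red, folic acid, riboflavin or vitamin B12) containing DMSO, MG132 or test compound. d-Luciferin (1 mg/ml in PBS, stock) was added, followed by 5 min shaking at room temperature. Luminescence was read with […] integration and normalized to DMSO.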

For experiment [6], the system named is Luc-ODC. In words: Luc-ODC reporter accumulation assay. In kind it is cell-based, human. The conditions noted are these: 30 μM for 2.5 h, relative to DMSO. An outline of the steps:
as §1

[7] abbreviates: read-out: IC50 p97 ATPase, in vitro, WT p97, triplicate, ± S.D.
The mark [8] stands for this setting: IC50 p97 ATPase, in vitro, WT p97, triplicate, ± S.D.

Structures are written as SMILES. “And” between values parts separate entries of the source, which are not always exact repeats. Identical values can stand only once. Like-named read-outs stand apart in the source and are kept apart here. Peptide text beside a SMILES is read from it. * marks the point of attachment. Cbz = O=C(OCc1ccccc1)* Some results are limits rather than exact numbers.

The IC50 is the midpoint of a concentration-inhibition curve.

p97 ATPase, sequence (Q01853 whole entry): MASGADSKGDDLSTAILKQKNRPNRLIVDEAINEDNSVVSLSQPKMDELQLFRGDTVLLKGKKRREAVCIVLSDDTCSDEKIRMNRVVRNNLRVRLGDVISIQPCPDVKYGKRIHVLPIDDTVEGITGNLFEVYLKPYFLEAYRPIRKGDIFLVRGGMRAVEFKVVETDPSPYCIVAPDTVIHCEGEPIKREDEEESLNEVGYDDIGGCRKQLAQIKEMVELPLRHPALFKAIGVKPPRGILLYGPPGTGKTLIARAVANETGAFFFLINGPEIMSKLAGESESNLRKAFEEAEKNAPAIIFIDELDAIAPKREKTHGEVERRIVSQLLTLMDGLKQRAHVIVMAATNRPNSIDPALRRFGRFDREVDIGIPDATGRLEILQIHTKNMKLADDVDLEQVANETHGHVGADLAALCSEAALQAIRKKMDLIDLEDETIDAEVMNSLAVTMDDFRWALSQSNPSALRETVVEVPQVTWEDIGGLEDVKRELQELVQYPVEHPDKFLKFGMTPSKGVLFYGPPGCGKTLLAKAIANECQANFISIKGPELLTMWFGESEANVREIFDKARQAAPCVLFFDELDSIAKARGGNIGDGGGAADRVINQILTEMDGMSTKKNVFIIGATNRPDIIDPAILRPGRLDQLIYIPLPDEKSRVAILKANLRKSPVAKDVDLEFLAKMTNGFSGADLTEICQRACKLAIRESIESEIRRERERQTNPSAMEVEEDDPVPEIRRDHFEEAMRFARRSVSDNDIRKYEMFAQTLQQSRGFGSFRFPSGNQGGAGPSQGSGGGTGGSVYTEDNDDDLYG
C522A-p97, sequence (Q01853 whole entry C522A): as the sequence (Q01853 whole entry) above, with C522A counted along it

For `CC[n+]1c(/C=C/N(C)c2ccccc2)n(-c2ccccc2)c2ccc(-c3nc4ccccc4s3)cc21` [Compound 1, Akt inhibitor IV], the concentration for half-maximal inhibition (IC50) at p97 ATPase (setting [7]) is 12 ± 5 µM.
Same read-out and setting: the figure for `O=c1[nH]c2ccccc2n1C1CCN(Cc2ccc(-c3nc4cc5[nH]cnc5cc4nc3-c3ccccc3)cc2)CC1` [Compound 2, Akt inhibitor VIII] is 43 ± 4 µM.
For `CCN(CC)CCCCN1c2ccccc2Oc2ccc(Cl)cc21` [Compound 3, Akt inhibitor X], the half-inhibitory concentration (IC50) is 16 ± 9 µM with Ub^G76V-GFP [1], 14 ± 11 µM in the experiment with ODD-Luc [2], above 50 µM at p97 ATPase and 11 ± 5 µM in the experiment on Luc-ODC [4]. Moreover, in the experiment on Ub^G76V-GFP [3], the “Score in Ub^G76V-GFP accumulation screen” value was “did not score as positives”.
`O=C1c2ccccc2-c2nc3nnnn3nc21` [Compound 4, PDK1/Akt/Flt]: at p97 ATPase (setting [7]), the concentration for half-maximal inhibition (IC50) was above 50 µM.
As to `COc1ccc2c(c[n+](C)c3c4cc5c(cc4ccc23)OCO5)c1OC` [Compound 5, Chelerythrine chloride], the IC50 with Ub^G76V-GFP [1] amounted to 2.2 ± 1 µM; in the experiment on ODD-Luc [2], 3.4 ± 0.2 µM; on p97 ATPase (setting [8]), 24 ± 11 µM; in the experiment on Luc-ODC [4], 1.9 ± 0.7 µM.
For the compound `CO[C@H]1[C@@H](OC)C[C@H](C)[C@@H](OC)C2=CC(=O)C=C(NC(=O)/C(C)=C/C=C\[C@H](OC)[C@@H](OC(N)=O)/C(C)=C/[C@@H]1C)C2=O` [Compound 6, Herbimycin A, Streptomyces sp.], the half-maximal inhibitory concentration (IC50) with Ub^G76V-GFP [1] was 2.8 ± 1.6 µM; in the experiment with ODD-Luc [2], 5 ± 2 µM; on p97 ATPase (setting [8]) it was above 50 µM; with Luc-ODC [4], above 30 µM. The “Effect on Luc-ODC degradation (in words)” value in the experiment on Luc-ODC [4] is “very little activity”.
For the compound `O=[N+]([O-])C=Cc1ccc2c(c1)OCO2` [Compound 7, 3,4-methylenedioxy-β-nitrostyrene], the “Stabilization of Ub^G76V-GFP” value in the experiment on Ub^G76V-GFP [1] (1.7 μM) amounted to 2 fold. The “Stabilization of Ub^G76V-GFP (in words)” value with Ub^G76V-GFP [1] (7.5 μM) is reported as “almost complete stabilization”. The IC50 is 1.6 ± 0.4 µM in the experiment with Ub^G76V-GFP [1]; 5.9 ± 1.5 µM in the experiment with ODD-Luc [2]; ≤ 10 µM and 1.7 µM at p97 ATPase (setting [8]); above 30 µM in the experiment on Luc-ODC [4]. Further, the “IC50 for p97-dependent versus p97-independent reporters” value in the experiment on Ub^G76V-GFP [1] (fold lower, Ub^G76V-GFP vs ODD-Luc) is 3.5 fold. Moreover, the “Accumulation of Ub^G76V-GFP” value with Ub^G76V-GFP [3] (7.5 or 30 μM, 3 h) is below 2 fold. Moreover, the “Score in Ub^G76V-GFP accumulation screen” value in the experiment on Ub^G76V-GFP [3] is reported as “did not score as positives”. For the same compound, the “Degradation of TCRα-GFP” value with TCRα-GFP was “potently blocked”. In addition, the “Effect on Luc-ODC degradation (in words)” value in the experiment on Luc-ODC [4] is “very little activity”. Further, the “Activity toward C522A-p97 ATPase (in words)” value on C522A-p97 is recorded as “poor activity”.
With `CN[C@@H]1C[C@H]2O[C@@](C)([C@@H]1OC)n1c3ccccc3c3c4c(c5c6ccccc6n2c5c31)C(=O)NC4` [Compound 8, Staurosporine, Streptomyces sp.], the IC50 on p97 ATPase (setting [7]) was above 50 µM.
For `Cc1ccc(S(=O)(=O)/C=C/C#N)cc1` [Compound 9, BAY 11-7082], the IC50 on p97 ATPase (setting [7]) came out at 12 ± 1 µM.
Same read-out and setting: the figure for `CCn1cnc2c(Nc3cccc(Cl)c3)nc(N[C@@H]3CCCC[C@@H]3N)nc21` [Compound 10, Cdk1 Inhibitor, CGP74514A] is 17 ± 3 µM; for `Cc1ccc(NC2=CC(=O)c3sc(C)nc3C2=O)cc1` [Compound 11, Cdk4 inhibitor III] it is 13 ± 0.5 µM.
`O=C1c2ccccc2-[n+]2ccc3c([nH]c4ccccc43)c21` [Compound 12, Fascaplysin]: the IC50 in the experiment on Ub^G76V-GFP [1] is 0.9 ± 0.1 µM; with ODD-Luc [2], 6.9 ± 1.9 µM; against p97 ATPase (setting [8]), above 50 µM; in the experiment on Luc-ODC [4], above 30 µM. The “Effect on Luc-ODC degradation (in words)” value in the experiment with Luc-ODC [4] is on record as “very little activity”.
With `Cn1nc2c3c(cccc31)C(=O)c1ccccc1-2` [Compound 14, JNK inhibitor, negative control], the IC50 at p97 ATPase (setting [7]) is above 50 µM.
As to `COC(=O)[C@@]1(O)C[C@H]2O[C@]1(C)n1c3ccccc3c3c4c(c5c6ccccc6n2c5c31)C(=O)NC4` [Compound 15, K-252a, Nocardiopsis sp.], at p97 ATPase (setting [7]), the IC50 was 26 ± 2 µM.
On to `O=C1NC(=O)c2cc(Nc3ccc(F)cc3)c(Nc3ccc(F)cc3)cc21` [Compound 16, PKCbII/EGFR inhibitor], for which the IC50 at p97 ATPase (setting [7]) is above 50 µM.
Turning to `N#Cc1cnc2cnc(NCc3cccnc3)cc2c1Nc1ccc(F)c(Cl)c1` [Compound 17, Tpl2 kinase inhibitor], the IC50 on p97 ATPase (setting [7]) is above 50 µM.
Regarding `O=C(O)C=Cc1ccc2c(c1)OCO2` [Compound 18, 3,4-Methylenedioxycinnamic acid], in the experiment with Ub^G76V-GFP [1], the “Effect on Ub^G76V-GFP degradation (in words)” value is “greatly diminished activity”.
Turning to `CC(C)C[C@@H](C=O)NC(=O)[C@H](CC(C)C)NC(=O)[C@H](CC(C)C)NC(=O)OCc1ccccc1` [MG132] (Cbz-Leu-Leu-Leu-aldehyde), the “Ub^G76V-GFP reporter accumulation” value in the experiment with Ub^G76V-GFP [3] (7.5 μM for 2 h, relative to DMSO) is around 20 fold. The “IC50 with Luc-ODC reporter relative to Ub^G76V-GFP and ODD-Luc reporters” value with Luc-ODC [4] (fold higher) is around 3 fold. Moreover, in the experiment with ODD-Luc [5], the ODD-Luc reporter accumulation is given as around 20 fold. This compound registered a Luc-ODC reporter accumulation in the experiment with Luc-ODC [6] of 1.6 fold.
For `NS(=O)(=O)OC[C@@H]1C[C@@H](n2ccc3c(N[C@H]4CCc5ccccc54)ncnc32)C[C@@H]1O` [MLN4924], the “Effect on Ub^G76V-GFP degradation (in words)” value in the experiment with Ub^G76V-GFP [1] was “had no effect”. For the same compound, the “Effect on ODD-Luc degradation (in words)” value in the experiment on ODD-Luc [2] was “strong stabilization”. In the experiment on Luc-ODC [4], the “Effect on Luc-ODC degradation (in words)” value is reported as “had no effect”.

Values taken from article PMC3089497 (The Journal of Biological Chemistry, 2011).
